In brackets after ≈: the same amount, converted by molar mass.
Assays:
[1] = test system: Mycobacterium tuberculosis; assay: Antimycobacterial activity against drug-sensitive Mycobacterium tuberculosis H37Rv ATCC 27294 after 7 days by microplate alamar blue assay; format: functional; details: H37Rv ATCC 27294, 168 h
How it was run: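 Microplate Alamar Blue Assay against M. tuberculosis H37Rv ATCC 27294, read by fluorescence. MIC was the lowest concentration that reduced fluorescence by >90% relative to the mean of replicate bacterium-only controls.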

Streptococcus pneumoniae = assay: Antibacterial activity against Streptococcus pneumoniae ATCC 49619 after 18 to 24 hrs by NCCLS M100-S11 based assay; format: functional
Escherichia coli = assay: Antibacterial activity against Escherichia coli ATCC 25922 after 18 to 24 hrs by NCCLS M100-S11 based assay; format: functional
Staphylococcus aureus [2] = assay: Antibacterial activity against Staphylococcus aureus ATCC 25923 after 18 to 24 hrs by NCCLS M100-S11 based assay; format: functional
Staphylococcus aureus [3] = assay: Antibacterial activity against methicillin-sensitive Staphylococcus aureus 12-1 after 18 to 24 hrs by NCCLS M100-S11 based assay; format: functional
Klebsiella pneumoniae = assay: Antibacterial activity against Klebsiella pneumoniae 12-1 after 18 to 24 hrs by NCCLS M100-S11 based assay; format: functional
[4] = test system: Staphylococcus epidermidis; assay: Antibacterial activity against methicillin-resistant Staphylococcus epidermidis 12-6 after 18 to 24 hrs by NCCLS M100-S11 based assay; format: functional
How it was run: (§1)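 Broth MIC set up per NCCLS M100-S11. Plates were incubated at 35 °C for 18–24 h. MIC was the lowest concentration that inhibited visible bacterial growth, i.e. complete growth inhibition.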

[5] = test system: Staphylococcus epidermidis; assay: Antibacterial activity against methicillin-sensitive Staphylococcus epidermidis 12-1 after 18 to 24 hrs by NCCLS M100-S11 based assay; format: functional
Pseudomonas aeruginosa = assay: Antibacterial activity against Pseudomonas aeruginosa 12-12 after 18 to 24 hrs by NCCLS M100-S11 based assay; format: functional
Staphylococcus aureus [6] = assay: Antibacterial activity against methicillin-resistant Staphylococcus aureus 12-2 after 18 to 24 hrs by NCCLS M100-S11 based assay; format: functional; how it was run: as §1
[7] = Half life in rat at 25 mg/kg, po administered as single dose; format: ADME, organism-based; details: in vivo
How it was run: (§2)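 Rats given one oral dose of 25 mg/kg; n = 6 animals, values as mean ± SD. Plasma profile gave Cmax, Tmax, AUC from zero to infinity, elimination half-life, mean residence time, apparent clearance (CL/F) and apparent volume of distribution (Vd/F).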

[8] = Cmax in rat at 25 mg/kg, po administered as single dose; format: ADME, organism-based; set-up: dose 25 mg/kg, route oral; details: in vivo; how it was run: as §2
Mus musculus = assay: Acute toxicity in mouse assessed as mortality at 50 to 100 mg/kg, iv administered as single dose measured up to 7 days post dose; format: organism-based; details: in vivo, 168 h
How it was run: (§3)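 Single dose given intravenously to mice (50 and 100 mg/kg) or orally to rats (500 and 1000 mg/kg).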

Rattus norvegicus [9] = assay: Acute toxicity in rat assessed as mortality at 500 mg/kg, po administered as single dose measured up to 7 days post dose; format: organism-based; details: in vivo, 168 h; how it was run: as §3
[10] = Tmax in rat at 25 mg/kg, po administered as single dose; format: ADME, organism-based; details: in vivo; how it was run: as §2
[11] = Mean residence time in rat at 25 mg/kg, po administered as single dose; format: ADME, organism-based; details: in vivo; how it was run: as §2
Rattus norvegicus [12] = assay: Acute toxicity in rat assessed as mortality at 1000 mg/kg, po administered as single dose measured up to 7 days post dose; format: organism-based; details: in vivo, 168 h; how it was run: as §3
[13] = AUC (0 to infinity) in rat at 25 mg/kg, po administered as single dose; format: ADME, organism-based; set-up: dose 25 mg/kg, route oral, time infinity; details: in vivo; how it was run: as §2
[14] = Apparent clearance in rat at 25 mg/kg, po administered as single dose; format: ADME, organism-based; details: in vivo; how it was run: as §2
[15] = Apparent volume of distribution in rat at 25 mg/kg, po administered as single dose; format: ADME, organism-based; details: in vivo; how it was run: as §2

Cc1ccn2c(C(=O)NCCOc3ccccc3[N+](=O)[O-])c(C)nc2c1
MIC90 [1]: 0.5 µg/mL (≈ 1.41 µM)

Cc1ccc2nc(C)c(C(=O)NCCOc3ccc(Cl)cc3)n2c1
MIC (Streptococcus pneumoniae): > 32 µg/mL | MIC (Escherichia coli): > 32 µg/mL | MIC (Staphylococcus aureus [2]): > 32 µg/mL | MIC90 [1]: 0.03 µg/mL (≈ 0.0873 µM) | MIC (Staphylococcus aureus [3]): > 32 µg/mL | MIC (Klebsiella pneumoniae): > 32 µg/mL | MIC [4]: > 32 µg/mL | MIC [5]: > 32 µg/mL | MIC (Pseudomonas aeruginosa): > 32 µg/mL | MIC (Staphylococcus aureus [6]): > 32 µg/mL

Cc1ccc(OCCNC(=O)c2c(C)nc3cc(C)ccn23)cc1
MIC90 [1]: 0.673 µg/mL (≈ 2.08 µM)

Cc1ccn2c(C(=O)NCCOc3ccc(Br)cc3)c(C)nc2c1
MIC90 [1]: 0.463 µg/mL (≈ 1.19 µM)

Cc1ccc(OCCNC(=O)c2c(C)nc3ccc(C)cn23)cc1
MIC90 [1]: 0.204 µg/mL (≈ 0.631 µM)

COc1ccccc1OCCNC(=O)c1c(C)nc2cc(C)ccn12
MIC90 [1]: 2 µg/mL (≈ 5.89 µM)

Cc1ccc2nc(C)c(C(=O)NCCNc3ccc(Br)cc3)n2c1
MIC90 [1]: 0.25 µg/mL (≈ 0.646 µM)

Cc1ccn2c(C(=O)NCCOc3ccccc3)c(C)nc2c1
MIC90 [1]: 0.935 µg/mL (≈ 3.02 µM)

Cc1cccc(OCCNC(=O)c2c(C)nc3cc(C)ccn23)c1
MIC90 [1]: 0.329 µg/mL (≈ 1.02 µM)

Cc1ccn2c(C(=O)NCCOc3ccc(-c4ccccc4)cc3)c(C)nc2c1
MIC90 [1]: 0.518 µg/mL (≈ 1.34 µM)

Cc1ccn2c(C(=O)NCCOc3ccc(Cl)cc3)c(C)nc2c1
MIC90 [1]: 2 µg/mL (≈ 5.82 µM)

Cc1cccc(OCCNC(=O)c2c(C)nc3ccc(C)cn23)c1
MIC (Streptococcus pneumoniae): > 32 µg/mL | MIC (Escherichia coli): > 32 µg/mL | MIC (Staphylococcus aureus [2]): > 32 µg/mL | MIC90 [1]: 0.029 µg/mL (≈ 0.0897 µM) | MIC (Staphylococcus aureus [3]): > 32 µg/mL | MIC (Klebsiella pneumoniae): > 32 µg/mL | MIC [4]: > 32 µg/mL | MIC [5]: > 32 µg/mL | MIC (Pseudomonas aeruginosa): > 32 µg/mL | MIC (Staphylococcus aureus [6]): > 32 µg/mL

Cc1ccc2nc(C)c(C(=O)NCCOc3ccc(Br)cc3)n2c1
half-life [7]: 90 min | Cmax [8]: 225 ng/mL | MIC (Streptococcus pneumoniae): > 32 µg/mL | MIC (Escherichia coli): > 32 µg/mL | Activity (Mus musculus): Non-Toxic | MIC (Staphylococcus aureus [2]): > 32 µg/mL | Activity (Rattus norvegicus [9]): Non-Toxic | Tmax [10]: 30 min | MIC90 [1]: 0.027 µg/mL (≈ 0.0695 µM) | MIC (Staphylococcus aureus [3]): > 32 µg/mL | MRT [11]: 96 min | Activity (Rattus norvegicus [12]): Non-Toxic | MIC (Klebsiella pneumoniae): > 32 µg/mL | AUC(0-inf) [13]: 288 ng·h/mL | MIC [4]: > 32 µg/mL | CL/F [14]: 1440 mL/min/kg | Vd/F [15]: 186 L/kg | MIC [5]: > 32 µg/mL | MIC (Pseudomonas aeruginosa): > 32 µg/mL | MIC (Staphylococcus aureus [6]): > 32 µg/mL

COc1ccccc1OCCNC(=O)c1c(C)nc2ccc(C)cn12
MIC90 [1]: 0.401 µg/mL (≈ 1.18 µM)

COc1ccc(OCCNC(=O)c2c(C)nc3cc(C)ccn23)cc1
MIC90 [1]: 2 µg/mL (≈ 5.89 µM)

Cc1ccc2nc(C)c(C(=O)NCCOc3ccc([N+](=O)[O-])cc3)n2c1
MIC90 [1]: 0.245 µg/mL (≈ 0.691 µM)

Cc1ccn2c(C(=O)NCCOc3ccccc3C)c(C)nc2c1
MIC90 [1]: 0.231 µg/mL (≈ 0.714 µM)

Cc1ccn2c(C(=O)NCCOc3ccc(F)cc3)c(C)nc2c1
MIC90 [1]: 2 µg/mL (≈ 6.11 µM)

Cc1ccc2nc(C)c(C(=O)NCCOc3ccc(F)cc3)n2c1
MIC90 [1]: 0.146 µg/mL (≈ 0.446 µM)

Cc1ccn2c(C(=O)NCCOc3cccc([N+](=O)[O-])c3)c(C)nc2c1
MIC90 [1]: 0.5 µg/mL (≈ 1.41 µM)

Cc1ccn2c(C(=O)NCCOc3ccc([N+](=O)[O-])cc3)c(C)nc2c1
MIC90 [1]: 4 µg/mL (≈ 11.3 µM)

COc1cccc(OCCNC(=O)c2c(C)nc3ccc(C)cn23)c1
half-life [7]: 67.2 min | Cmax [8]: 351 ng/mL | MIC (Streptococcus pneumoniae): > 32 µg/mL | MIC (Escherichia coli): > 32 µg/mL | Activity (Mus musculus): Non-Toxic | MIC (Staphylococcus aureus [2]): > 32 µg/mL | Activity (Rattus norvegicus [9]): Non-Toxic | Tmax [10]: 10.2 min | MIC90 [1]: 0.03 µg/mL (≈ 0.0884 µM) | MIC (Staphylococcus aureus [3]): > 32 µg/mL | MRT [11]: 42.6 min | MIC (Klebsiella pneumoniae): > 32 µg/mL | AUC(0-inf) [13]: 214 ng·h/mL | MIC [4]: > 32 µg/mL | CL/F [14]: 1940 mL/min/kg | Vd/F [15]: 188 L/kg | MIC [5]: > 32 µg/mL | MIC (Pseudomonas aeruginosa): > 32 µg/mL | MIC (Staphylococcus aureus [6]): > 32 µg/mL

Cc1ccc2nc(C)c(C(=O)NCCOc3ccccc3[N+](=O)[O-])n2c1
MIC90 [1]: 0.303 µg/mL (≈ 0.855 µM)

Cc1ccc2nc(C)c(C(=O)NCCOc3ccccc3C)n2c1
MIC (Streptococcus pneumoniae): > 32 µg/mL | MIC (Escherichia coli): > 32 µg/mL | MIC (Staphylococcus aureus [2]): > 32 µg/mL | MIC90 [1]: 0.038 µg/mL (≈ 0.118 µM) | MIC (Staphylococcus aureus [3]): > 32 µg/mL | MIC (Klebsiella pneumoniae): > 32 µg/mL | MIC [4]: > 32 µg/mL | MIC [5]: > 32 µg/mL | MIC (Pseudomonas aeruginosa): > 32 µg/mL | MIC (Staphylococcus aureus [6]): > 32 µg/mL

COc1ccc(OCCNC(=O)c2c(C)nc3ccc(C)cn23)cc1
MIC (Streptococcus pneumoniae): > 32 µg/mL | MIC (Escherichia coli): > 32 µg/mL | MIC (Staphylococcus aureus [2]): > 32 µg/mL | MIC90 [1]: 0.031 µg/mL (≈ 0.0913 µM) | MIC (Staphylococcus aureus [3]): > 32 µg/mL | MIC (Klebsiella pneumoniae): > 32 µg/mL | MIC [4]: > 32 µg/mL | MIC [5]: > 32 µg/mL | MIC (Pseudomonas aeruginosa): > 32 µg/mL | MIC (Staphylococcus aureus [6]): > 32 µg/mL

Cc1ccc2nc(C)c(C(=O)NCCOc3ccc(-c4ccccc4)cc3)n2c1
MIC90 [1]: 0.39 µg/mL (≈ 1.01 µM)

Cc1ccc2nc(C)c(C(=O)NCCOc3ccccc3)n2c1
half-life [7]: 25.8 min | Cmax [8]: 655 ng/mL | MIC (Streptococcus pneumoniae): > 32 µg/mL | MIC (Escherichia coli): > 32 µg/mL | Activity (Mus musculus): Non-Toxic | MIC (Staphylococcus aureus [2]): > 32 µg/mL | Activity (Rattus norvegicus [9]): Non-Toxic | Tmax [10]: 19.8 min | MIC90 [1]: 0.054 µg/mL (≈ 0.175 µM) | MIC (Staphylococcus aureus [3]): > 32 µg/mL | MRT [11]: 36.6 min | MIC (Klebsiella pneumoniae): > 32 µg/mL | AUC(0-inf) [13]: 453 ng·h/mL | MIC [4]: > 32 µg/mL | CL/F [14]: 919 mL/min/kg | Vd/F [15]: 33.8 L/kg | MIC [5]: > 32 µg/mL | MIC (Pseudomonas aeruginosa): > 32 µg/mL | MIC (Staphylococcus aureus [6]): > 32 µg/mL

COc1cccc(OCCNC(=O)c2c(C)nc3cc(C)ccn23)c1
MIC90 [1]: 0.254 µg/mL (≈ 0.748 µM)

NNC(=O)c1ccncc1 [ISONIAZID]
MIC90 [1]: 0.049 µg/mL (≈ 0.357 µM)

CO[C@H]1/C=C/O[C@@]2(C)Oc3c(C)c(O)c4c(O)c(c(/C=N/N5CCN(C)CC5)c(O)c4c3C2=O)NC(=O)/C(C)=C\C=C\[C@H](C)[C@H](O)[C@@H](C)[C@@H](O)[C@@H](C)[C@H](OC(C)=O)[C@@H]1C [RIFAMPIN]
MIC90 [1]: 0.05 µg/mL (≈ 0.0608 µM)

Reference: ChEMBL document CHEMBL3864185, “Identification of N-(2-Phenoxyethyl)imidazo[1,2-a]pyridine-3-carboxamides as New Antituberculosis Agents” (ACS Med Chem Lett, 2016)
